Assay results as given in article PMC8819215 (Iranian Journal of Public Health, 2021).
Read-outs that look alike come from different tables or passages of the source.

How the values were obtained:
parasites = conditions: cited from earlier work
L. major promastigotes = assay: Promastigote growth inhibition; assay type: cell-based, Leishmania major
In short: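 Stationary-phase (5 d) L. major MRHO/IR/75/ER promastigotes (1×10^6) were grown at 26 °C in RPMI-1640 with 10% heat-inactivated FCS, pH 7.4. They received TBO (7.8–500 μg/ml) plus 630 nm LED irradiation. MTT at 570 nm was read at 2, 24 and 48 h, as % of untreated OD. IC50 came from dose-response curves, triplicates. SI = macrophage CC50/promastigote IC50.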

[1] = tested on: J774A.1 macrophages cell line; assay: Cytotoxicity; assay type: cell-based, mice
L. braziliensis [2] = conditions: 10 μg/ml TBO; cited from earlier work
L. major = conditions: cited from earlier work
L. braziliensis [3] = conditions: in-vitro; cited from earlier work

CN(C)c1ccc2nc3ccc(=[N+](C)C)cc-3sc2c1 [MB, methylene blue]
decrease of parasites viability (parasites; PDT): more than 70% | decrease of parasites viability (parasites; in the dark, higher concentration of MB): up to 50%

Cc1cc2nc3ccc(N(C)C)cc3[s+]c2cc1N.[Cl-] [TBO, Toluidine Blue O]
decrease in viability (L. major promastigotes; PDT, three highest concentrations, after 24 h): more than 70% | toxicity to parasites (L. major promastigotes; dark group (no PDT), highest concentrations): intermediate toxicity | toxicity to macrophages compared to glucantime (positive control) [1]: less toxicity | cytotoxicity to J774.A1 macrophages ([1]; dark group): no cytotoxic | parasite viability (L. braziliensis [2]): significantly reduced

Aluminum phthalocyanine
phototoxicity (L. major; 10.0μM concentration and 10 J/cm^2 irradiation): phototoxic

aluminum phthalocyanine tetra sulfonate
elimination of parasites by PDT (L. major; in-vitro): effectively eliminated | elimination of parasites by PDT (L. braziliensis [3]): effectively eliminated
